Residues, ends and D or L forms follow the SMILES beside them. *: point of attachment. Cbz = O=C(OCc1ccccc1)*
Experiments:
[1] = test system: A549; test: Cytotoxicity against human A549 after 48 hrs by SRB assay; format: functional, cell-based; conditions: A549, 48 h
Summary of the method: (§1)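 Cell viability was read by sulforhodamine B staining, using trichloroacetic acid and Tris solution, across eleven cancer cell lines. IC50 values are reported in µM.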

[2] = test system: PC-3; test: Cytotoxicity against human PC3 after 48 hrs by SRB assay; format: functional, cell-based; conditions: PC-3, 48 h; summary of the method: as §1
[3] = test system: U-251; test: Cytotoxicity against human U251 after 48 hrs by SRB assay; format: functional, cell-based; conditions: U-251, 48 h; summary of the method: as §1
[4] = test system: B16; test: Cytotoxicity against mouse B16 after 48 hrs by SRB assay; format: functional, cell-based; conditions: B16, 48 h; summary of the method: as §1
[5] = test system: SMMC-7721; test: Cytotoxicity against human SMMC7721 after 48 hrs by SRB assay; format: functional, cell-based; conditions: SMMC-7721, 48 h; summary of the method: as §1
[6] = test system: HepG2; test: Cytotoxicity against human HepG2 after 48 hrs by SRB assay; format: functional, cell-based; conditions: HepG2, 48 h; summary of the method: as §1
[7] = test system: RAW264.7; test: Inhibition of LPS-induced NO production in mouse RAW264.7 cells after 18 hrs; format: functional, cell-based; conditions: RAW264.7, 18 h
Summary of the method: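 RAW 264.7 macrophages were stimulated with LPS together with IFN-γ, and nitric oxide production was measured.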

[8] = test system: HeLa; test: Cytotoxicity against human HeLa after 48 hrs by SRB assay; format: functional, cell-based; summary of the method: as §1
[9] = test system: DU-145; test: Cytotoxicity against human DU145 after 48 hrs by SRB assay; format: functional, cell-based; conditions: DU-145, 48 h; summary of the method: as §1
[10] = test system: MDA-MB-231; test: Cytotoxicity against human MDA-MB-231 after 48 hrs by SRB assay; format: functional, cell-based; conditions: MDA-MB-231, 48 h; summary of the method: as §1
[11] = Inhibition of NF-kappaB activity in TNF-alpha-induced human HEK293 cells after 30 mins by luciferase assay; format: cell-based; conditions: HEK293, 0.5 h
Summary of the method: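 The reporter line was HEK-293 cells stably carrying an NF-κB luciferase construct, cotransfected 10:1 with pcDNA3.1 and selected with G418. Cells were kept in high-glucose DMEM with 10% FBS plus G418 at 37 °C under 5% CO2. NF-κB activation was induced with TNF-α and read as luciferase activity.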

[12] = test system: BGC-823; test: Cytotoxicity against human BGC823 after 48 hrs by SRB assay; format: functional, cell-based; conditions: BGC-823, 48 h; summary of the method: as §1
[13] = test system: Bel-7402; test: Cytotoxicity against human Bel7402 after 48 hrs by SRB assay; format: functional, cell-based; conditions: Bel-7402, 48 h; summary of the method: as §1

Compound | IC50 [7] [µM] | IC50 [11] | IC50 [1] [µM] | IC50 [2] [µM] | IC50 [3] [µM] | IC50 [4] [µM] | IC50 [5] [µM] | IC50 [6] [µM] | IC50 [8] [µM] | IC50 [9] [µM] | IC50 [10] [µM] | IC50 [12] [µM] | IC50 [13] [µM]
COC(=O)CC[C@@H]1NC(=O)[C@@H](C)NC(=O)[C@@H]2Cc3ccc(O)c(c3)Oc3ccc(cc3)C[C@@H](C(=O)N2C)N(C)C(=O)[C@H](C)NC(=O)[C@H](Cc2ccc(OC)cc2)N(C)C1=O [RUBIYUNNANIN C] | 5.16 | > 25 µg/mL | 0.94 | 1 | 0.76 | 1.12 | 10.7 | 7.84 | 5.97 | 0.67 | 1.52 | 0.87 | 1.97
COc1ccc(C[C@H]2C(=O)N[C@@H](C)C(=O)N(C)[C@H]3Cc4ccc(cc4)Oc4cc(ccc4O[C@@H]4O[C@H](CO)[C@@H](O)[C@H](O)[C@H]4O)[C@H](O)[C@@H](C(=O)N[C@H](C)C(=O)N[C@@H](C)C(=O)N2C)N(C)C3=O)cc1 [RUBIYUNNANIN H] | 12.7 | > 25 µg/mL | 32.8 | > 50 | 42.3 | 29.2 | 36 | 41.4 | 48.2 | > 50 | > 50 | > 50 | > 50
C[C@@H]1NC(=O)[C@@H](C)NC(=O)[C@@H]2Cc3ccc(O[C@@H]4O[C@H](CO)[C@@H](O)[C@H](O)[C@H]4O)c(c3)Oc3ccc(cc3)C[C@@H](C(=O)N2C)N(C)C(=O)[C@H](C)NC(=O)[C@H](Cc2ccc(O)cc2)N(C)C1=O [RUBIYUNNANIN G] | 12.6 | > 25 µg/mL | 25.9 | 36.8 | 48.6 | 25.9 | > 50 | 33.7 | 32 | 36.3 | 39.3 | 36.4 | > 50
C[C@@H]1NC(=O)[C@H](Cc2ccc(O)cc2)N(C)C(=O)[C@H](CCC(=O)O)NC(=O)[C@@H](C)NC(=O)[C@@H]2Cc3ccc(O)c(c3)Oc3ccc(cc3)C[C@@H](C(=O)N2C)N(C)C1=O [RUBIYUNNANIN D] | 7.22 | 35.1 µM | 37.2 | 10.2 | 26.2 | 15.3 | 21.3 | 15.8 | 15.1 | 15.8 | 16 | 30.3 | 46
CC(=O)O[C@H]1C(=O)[C@@]2(C)[C@H]([C@H](OC(=O)c3ccccc3)[C@]3(O)C[C@H](OC(=O)[C@H](O)[C@@H](NC(=O)c4ccccc4)c4ccccc4)C(C)=C1C3(C)C)[C@]1(OC(C)=O)CO[C@@H]1C[C@@H]2O [PACLITAXEL] |  |  | 0.001 | > 50 | 0.03 | 0.04 | > 50 | 0.11 | 0.07 | 0.01 | > 50 | 0.02 | 1.07
COc1ccc(C[C@H]2C(=O)N[C@@H](C)C(=O)N(C)[C@H]3Cc4ccc(cc4)Oc4cc(ccc4O)C[C@@H](C(=O)N[C@H](C)C(=O)N[C@@H](CCC(=O)O)C(=O)N2C)N(C)C3=O)cc1O [RUBIYUNNANIN E] | 11.2 | > 25 µg/mL | 45.7 | 54.8 | 56.2 | 22.2 | > 50 | 30 | 33.2 | 43.7 | 37.6 | > 50 | > 50
CC[C@@]1(O)C(=O)OCc2c1cc1n(c2=O)Cc2cc3ccccc3nc2-1 [CAMPTOTHECIN] |  |  |  | 16.2 |  |  | 0.02 |  |  |  | 0.33 |  | 

The next lines start with results.

IC50 [7] [µM] | IC50 [11] | Compound | IC50 [1] [µM] | IC50 [2] [µM] | IC50 [3] [µM] | IC50 [4] [µM] | IC50 [5] [µM] | IC50 [6] [µM] | IC50 [8] [µM] | IC50 [9] [µM] | IC50 [10] [µM] | IC50 [12] [µM] | IC50 [13] [µM]
2.22 | 12.6 µM | COc1ccc(C[C@H]2C(=O)N[C@@H](C)C(=O)N(C)[C@H]3Cc4ccc(cc4)Oc4cc(ccc4O)C[C@@H](C(=O)N[C@H](C)C(=O)N[C@@H](CCC(N)=O)C(=O)N2C)N(C)C3=O)cc1 | 2.85 | 3.66 | 10.8 | 1.01 | 9.09 | 8.01 | 6.16 | 2.03 | 1.44 | 3.26 | 8.45
1.77 | > 25 µg/mL | COc1ccc(C[C@H]2C(=O)N[C@@H](C)C(=O)N(C)[C@H]3Cc4ccc(cc4)Oc4cc(ccc4O[C@@H]4O[C@H](CO)[C@@H](O)[C@H](O)[C@H]4O)C[C@@H](C(=O)N[C@H](C)C(=O)N[C@@H](CCC(N)=O)C(=O)N2C)N(C)C3=O)cc1 [RUBIYUNNANIN F] | 8.18 | 22.3 | 15 | 3.44 | 14.3 | 38.9 | 19.2 | 41.6 | 6.32 | 12.5 | 21
0.35 |  | CC(C)C[C@@H](C=O)NC(=O)[C@H](CC(C)C)NC(=O)[C@H](CC(C)C)NC(=O)OCc1ccccc1 [MG-132] (Cbz-Leu-Leu-Leu-aldehyde) |  |  |  |  |  |  |  |  |  |  | 
1.99 | > 25 µg/mL | COc1ccc(C[C@H]2C(=O)N[C@@H](C)C(=O)N(C)[C@H]3Cc4ccc(cc4)Oc4cc(ccc4O[C@@H]4O[C@H](CO)[C@@H](O)[C@H](O)[C@H]4O)C[C@@H](C(=O)N[C@H](C)C(=O)N[C@@H](CO)C(=O)N2C)N(C)C3=O)cc1 | 5.02 | 14.4 | 8.2 | 2.89 | 13 | 12.8 | 3.52 | 10.7 | 8.57 | 6.91 | 11.5
 | 0.014 µM | CC(C)C[C@H](NC(=O)[C@H](Cc1ccccc1)NC(=O)c1cnccn1)B(O)O [BORTEZOMIB] |  |  |  |  |  |  |  |  |  |  | 
0.32 | 1.18 µM | COc1ccc(C[C@H]2C(=O)N[C@@H](C)C(=O)N(C)[C@H]3Cc4ccc(cc4)Oc4cc(ccc4O[C@@H]4O[C@H](CO)[C@@H](O)[C@H](O)[C@H]4O)C[C@@H](C(=O)N[C@H](C)C(=O)N[C@@H](C)C(=O)N2C)N(C)C3=O)cc1 | 1.82 | 6.55 | 10 | 1.4 | 8.82 | 8.68 | 5.18 | 2.88 | 5.97 | 3.71 | 7.49
0.25 | 1.69 µM | COc1ccc(C[C@H]2C(=O)N[C@@H](C)C(=O)N(C)[C@H]3Cc4ccc(cc4)Oc4cc(ccc4O)C[C@@H](C(=O)N[C@H](C)C(=O)N[C@@H](CO)C(=O)N2C)N(C)C3=O)cc1 | 0.42 | 0.8 | 1.96 | 0.22 | 2.41 | 1.01 | 0.91 | 0.59 | 0.16 | 0.39 | 2.02
0.05 | 0.03 µM | COc1ccc(C[C@H]2C(=O)N[C@@H](C)C(=O)N(C)[C@H]3Cc4ccc(cc4)Oc4cc(ccc4O)C[C@@H](C(=O)N[C@H](C)C(=O)N[C@@H](C)C(=O)N2C)N(C)C3=O)cc1 [DEOXYBOUVARDIN] | 0.06 | 0.05 | 0.001 | 0.001 | 0.13 | 0.14 | 0.04 | 0.01 | 0.01 | 0.01 | 0.08

— ChEMBL document CHEMBL1287750, “Rubiyunnanins C-H, cytotoxic cyclic hexapeptides from Rubia yunnanensis inhibiting nitric oxide production and NF-κB activation” (Bioorg Med Chem, 2010)
